Assay results reported in ChEMBL document CHEMBL1938329, “The discovery of potent, selective, and orally active pyrazoloquinolines as PDE10A inhibitors for the treatment of Schizophrenia” (Bioorg Med Chem Lett, 2012).
Each block holds one compound with its values, some of them ahead of it. The source made the active and inactive calls. The rule behind the calls is not given here.

Key:
Phosphodiesterase 6 = experiment: Inhibition of recombinant human PDE6 using [3H]cAMP as substrate by scintillation proximity assay; type: protein assay
Summary of the method: (§1)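 Scintillation proximity assay with [³H]cAMP as substrate, measuring hydrolysis of cAMP to AMP by recombinant human PDEs 1–11. Ki values are means of at least two experiments.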

Phosphodiesterase 7 = Phosphodiesterase 7 (Homo sapiens, UniProt Q13946+Q9NP56); experiment: Inhibition of recombinant human PDE7 using [3H]cAMP as substrate by scintillation proximity assay; type: protein assay; summary of the method: as §1
Phosphodiesterase 8 = Phosphodiesterase 8 (Homo sapiens, UniProt O95263+O60658); experiment: Inhibition of recombinant human PDE8 using [3H]cAMP as substrate by scintillation proximity assay; type: protein assay; summary of the method: as §1
[1] = target: High affinity cGMP-specific 3',5'-cyclic phosphodiesterase 9A (Homo sapiens, UniProt O76083); experiment: Inhibition of recombinant human PDE9 using [3H]cAMP as substrate by scintillation proximity assay; summary of the method: as §1
[2] = target: Dual 3',5'-cyclic-AMP and -GMP phosphodiesterase 11A (Homo sapiens, UniProt Q9HCR9); experiment: Inhibition of recombinant human PDE11 using [3H]cAMP as substrate by scintillation proximity assay; summary of the method: as §1
[3] = AUC (0 to 6 hrs) in rat at 10 mg/kg, po; type: ADME, organism-based; set-up: time < 6 hr, dose 10 mg/kg, route oral; conditions: plasma
Summary of the method: (§2)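 Rat cassette-accelerated rapid screen, 10 mg/kg oral. Plasma exposure measured over 0–6 h. Brain drug concentration taken at 6 h. Brain/plasma ratio is brain over plasma drug concentration at 6 h.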

[4] = Drug uptake in rat brain at 10 mg/kg, po after 6 hrs; type: ADME, organism-based; set-up: dose 10 mg/kg, route oral; conditions: read-out: Drug uptake; summary of the method: as §2
[5] = Ratio of drug level in brain to plasma in rat at 10 mg/kg, po at 6 hrs; type: ADME, organism-based; set-up: dose 10 mg/kg, route oral; conditions: read-out: BPR; summary of the method: as §2
[6] = Plasma protein binding in rat; type: ADME, cell-free; conditions: read-out: PPB (converted)
[7] = target: 5-hydroxytryptamine receptor 1B (Homo sapiens) (UniProt P28222); experiment: Inhibition of 5HT1b at 10 uM
[8] = target: cGMP-specific 3',5'-cyclic phosphodiesterase (Homo sapiens, UniProt O76074); experiment: Inhibition of recombinant human PDE5A using [3H]cAMP as substrate by scintillation proximity assay; summary of the method: as §1
Phosphodiesterase 1 = Phosphodiesterase 1 (Homo sapiens, UniProt P54750+Q01064+Q14123); experiment: Inhibition of recombinant human PDE1 using [3H]cAMP as substrate by scintillation proximity assay; type: protein assay; summary of the method: as §1
[9] = target: cGMP-dependent 3',5'-cyclic phosphodiesterase (Homo sapiens, UniProt O00408); experiment: Inhibition of recombinant human PDE2 using [3H]cAMP as substrate by scintillation proximity assay; summary of the method: as §1
Phosphodiesterase 3 = Phosphodiesterase 3 (Homo sapiens, UniProt Q14432+Q13370); experiment: Inhibition of recombinant human PDE3 using [3H]cAMP as substrate by scintillation proximity assay; type: protein assay; summary of the method: as §1
Phosphodiesterase 4 = Phosphodiesterase 4 (Homo sapiens, UniProt P27815+Q08499+Q07343+Q08493); experiment: Inhibition of recombinant human PDE4 using [3H]cAMP as substrate by scintillation proximity assay; type: protein assay; summary of the method: as §1
[10] = target: T1, 5-hydroxytryptamine receptor 3A (Homo sapiens) (UniProt P46098); experiment: Inhibition of 5HT3 at 10 uM
T1 sequence (whole entry): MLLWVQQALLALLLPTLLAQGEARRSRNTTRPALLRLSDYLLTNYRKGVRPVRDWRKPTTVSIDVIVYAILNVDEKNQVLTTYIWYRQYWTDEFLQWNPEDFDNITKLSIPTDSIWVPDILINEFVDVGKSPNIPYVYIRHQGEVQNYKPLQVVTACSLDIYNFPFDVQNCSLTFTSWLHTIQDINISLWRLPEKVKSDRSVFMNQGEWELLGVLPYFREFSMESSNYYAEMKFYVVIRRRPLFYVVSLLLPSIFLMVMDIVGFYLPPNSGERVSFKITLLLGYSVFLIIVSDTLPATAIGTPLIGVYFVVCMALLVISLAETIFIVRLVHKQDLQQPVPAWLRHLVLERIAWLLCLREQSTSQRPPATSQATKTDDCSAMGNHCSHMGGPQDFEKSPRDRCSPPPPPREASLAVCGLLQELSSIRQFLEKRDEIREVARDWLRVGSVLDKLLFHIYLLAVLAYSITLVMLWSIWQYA

[11] = target: 5-hydroxytryptamine receptor 7 (Homo sapiens) (UniProt P34969); experiment: Inhibition of 5HT7 at 10 uM
[12] = target: Casein kinase I isoform delta (Homo sapiens, UniProt P48730); experiment: Inhibition of CK1delta
[13] = target: cAMP and cAMP-inhibited cGMP 3',5'-cyclic phosphodiesterase 10A (Homo sapiens, UniProt Q9Y233); experiment: Inhibition of recombinant human PDE10A using [3H]cAMP as substrate by scintillation proximity assay; summary of the method: as §1
Homo sapiens [14] = species on record: Homo sapiens; experiment: Selectivity ratio of Ki for recombinant human PDE1 to Ki for recombinant human PDE10A
Summary of the method: (§3)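 Recombinant human PDE enzymes (PDE1–11) were tested in a scintillation proximity assay with [³H]cAMP as substrate, measuring hydrolysis of cAMP to AMP. Ki values are means of at least two experiments. The ratio is the Ki for each off-target PDE divided by the PDE10A Ki.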

Homo sapiens [15] = species on record: Homo sapiens; experiment: Selectivity ratio of Ki for recombinant human PDE2 to Ki for recombinant human PDE10A; summary of the method: as §3
Homo sapiens [16] = species on record: Homo sapiens; experiment: Selectivity ratio of Ki for recombinant human PDE3 to Ki for recombinant human PDE10A; summary of the method: as §3
Homo sapiens [17] = species on record: Homo sapiens; experiment: Selectivity ratio of Ki for recombinant human PDE4 to Ki for recombinant human PDE10A; summary of the method: as §3
Homo sapiens [18] = species on record: Homo sapiens; experiment: Selectivity ratio of Ki for recombinant human PDE6 to Ki for recombinant human PDE10A; summary of the method: as §3
Homo sapiens [19] = species on record: Homo sapiens; experiment: Selectivity ratio of Ki for recombinant human PDE7 to Ki for recombinant human PDE10A; summary of the method: as §3
Homo sapiens [20] = species on record: Homo sapiens; experiment: Selectivity ratio of Ki for recombinant human PDE8 to Ki for recombinant human PDE10A; summary of the method: as §3
Homo sapiens [21] = species on record: Homo sapiens; experiment: Selectivity ratio of Ki for recombinant human PDE9 to Ki for recombinant human PDE10A; summary of the method: as §3
Homo sapiens [22] = species on record: Homo sapiens; experiment: Selectivity ratio of Ki for recombinant human PDE11 to Ki for recombinant human PDE10A; summary of the method: as §3
Rattus norvegicus [23] = experiment: Antipsychotic activity in CD rat assessed as inhibition of MK-801-induced hyperactivity at 30 mg/kg, po relative to control; type: functional, organism-based; set-up: dose 30 mg/kg
Summary of the method: (§4)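 Male CD rats habituated to locomotor activity chambers 24 h before testing. On test day, MK-801 (0.3 mg/kg, sc) co-administered with PDE10 inhibitor (po), then rats placed in apparatus. Inhibition expressed as percent of activity in inhibitor + MK-801 group relative to vehicle + MK-801 group.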

Homo sapiens [24] = species on record: Homo sapiens; experiment: Selectivity ratio of Ki for recombinant human PDE5A to Ki for recombinant human PDE10A; summary of the method: as §3
[25] = AUC in dog at 2 mg/kg, po; type: ADME, organism-based, Canis lupus familiaris; set-up: dose 2 mg/kg, route oral; conditions: plasma
[26] = Clearance in human hepatocytes assessed per million of cells; type: ADME, cell-based, Hepatocyte; conditions: read-out: CLH
[27] = Clearance in rat hepatocytes assessed per million of cells; type: ADME, cell-based, Hepatocyte; conditions: read-out: CLH
[28] = Clearance in dog hepatocytes assessed per million of cells; type: ADME, cell-based, Canis lupus familiaris, Hepatocyte; conditions: read-out: CLH
[29] = Clearance in cebus monkey hepatocytes assessed per million of cells; type: ADME, cell-based, Hepatocyte; conditions: cebus capucinus, read-out: CLH
[30] = Efflux ratio of permeability in human Caco2 cells; type: ADME, cell-based; conditions: Caco-2
Rattus norvegicus [31] = experiment: Antipsychotic activity in po dosed CD rat assessed as inhibition of MK-801 induced hyperactivity relative to control; type: functional; summary of the method: as §4
Rattus norvegicus [32] = species on record: Rattus norvegicus; experiment: Sedative activity in rat assessed as hypolocomotion by spontaneous locomotor activity test; type: organism-based; conditions: in vivo
Summary of the method: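 Hypolocomotion assessed in rats by spontaneous locomotor activity test, run to distinguish reversal of MK-801-induced behaviour from compound-induced hypolocomotion; ED₅₀ derived.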

[33] = Drug uptake in CD rat brain at 30 mg/kg, po after 1 hr; type: ADME, organism-based; set-up: dose 30 mg/kg, route oral; conditions: read-out: Drug uptake

cAMP and cAMP-inhibited cGMP 3',5'-cyclic phosphodiesterase 10A, sequence (Q9Y233 whole entry): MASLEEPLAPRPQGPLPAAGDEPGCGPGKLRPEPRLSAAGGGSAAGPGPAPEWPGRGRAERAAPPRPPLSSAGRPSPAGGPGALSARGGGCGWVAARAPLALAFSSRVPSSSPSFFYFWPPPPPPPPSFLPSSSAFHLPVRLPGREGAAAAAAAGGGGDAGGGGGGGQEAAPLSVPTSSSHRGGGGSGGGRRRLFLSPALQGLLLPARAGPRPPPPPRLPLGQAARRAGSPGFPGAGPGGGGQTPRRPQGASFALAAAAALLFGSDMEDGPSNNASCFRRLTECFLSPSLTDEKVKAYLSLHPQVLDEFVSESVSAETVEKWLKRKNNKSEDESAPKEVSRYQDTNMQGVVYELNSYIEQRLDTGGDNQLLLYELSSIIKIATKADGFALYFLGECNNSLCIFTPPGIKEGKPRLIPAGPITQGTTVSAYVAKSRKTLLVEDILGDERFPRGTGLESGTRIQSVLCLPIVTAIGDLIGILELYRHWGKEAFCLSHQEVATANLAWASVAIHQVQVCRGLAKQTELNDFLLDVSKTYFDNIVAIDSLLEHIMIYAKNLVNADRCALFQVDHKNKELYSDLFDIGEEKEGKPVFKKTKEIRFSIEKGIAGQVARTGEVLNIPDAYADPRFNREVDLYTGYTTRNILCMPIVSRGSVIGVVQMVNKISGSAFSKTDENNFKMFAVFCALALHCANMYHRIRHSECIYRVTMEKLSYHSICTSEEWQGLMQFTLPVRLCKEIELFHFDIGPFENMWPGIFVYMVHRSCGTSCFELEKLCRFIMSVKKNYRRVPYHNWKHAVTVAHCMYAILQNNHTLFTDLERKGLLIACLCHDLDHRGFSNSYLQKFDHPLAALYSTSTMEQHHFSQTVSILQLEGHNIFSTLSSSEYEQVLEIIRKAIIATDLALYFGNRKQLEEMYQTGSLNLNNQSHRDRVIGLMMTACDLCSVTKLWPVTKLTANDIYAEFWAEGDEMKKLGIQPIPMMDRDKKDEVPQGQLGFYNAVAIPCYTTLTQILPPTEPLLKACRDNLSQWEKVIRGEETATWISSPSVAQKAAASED
High affinity cGMP-specific 3',5'-cyclic phosphodiesterase 9A, sequence (O76083 whole entry): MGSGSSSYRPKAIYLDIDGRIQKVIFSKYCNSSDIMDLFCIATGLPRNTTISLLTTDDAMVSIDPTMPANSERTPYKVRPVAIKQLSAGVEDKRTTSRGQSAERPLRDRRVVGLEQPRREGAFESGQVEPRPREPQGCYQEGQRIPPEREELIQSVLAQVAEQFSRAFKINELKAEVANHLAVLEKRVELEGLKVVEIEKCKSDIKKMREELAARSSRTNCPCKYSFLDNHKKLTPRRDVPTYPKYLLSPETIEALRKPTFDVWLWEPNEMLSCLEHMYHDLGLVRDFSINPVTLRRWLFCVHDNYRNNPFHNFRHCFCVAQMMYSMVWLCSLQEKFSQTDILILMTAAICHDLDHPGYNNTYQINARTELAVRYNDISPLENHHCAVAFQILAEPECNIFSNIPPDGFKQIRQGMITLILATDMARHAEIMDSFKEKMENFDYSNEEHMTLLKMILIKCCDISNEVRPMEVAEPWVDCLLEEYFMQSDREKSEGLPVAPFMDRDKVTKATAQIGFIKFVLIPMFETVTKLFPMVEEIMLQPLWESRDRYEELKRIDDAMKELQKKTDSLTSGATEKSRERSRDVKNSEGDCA
cGMP-dependent 3',5'-cyclic phosphodiesterase, sequence (O00408 whole entry): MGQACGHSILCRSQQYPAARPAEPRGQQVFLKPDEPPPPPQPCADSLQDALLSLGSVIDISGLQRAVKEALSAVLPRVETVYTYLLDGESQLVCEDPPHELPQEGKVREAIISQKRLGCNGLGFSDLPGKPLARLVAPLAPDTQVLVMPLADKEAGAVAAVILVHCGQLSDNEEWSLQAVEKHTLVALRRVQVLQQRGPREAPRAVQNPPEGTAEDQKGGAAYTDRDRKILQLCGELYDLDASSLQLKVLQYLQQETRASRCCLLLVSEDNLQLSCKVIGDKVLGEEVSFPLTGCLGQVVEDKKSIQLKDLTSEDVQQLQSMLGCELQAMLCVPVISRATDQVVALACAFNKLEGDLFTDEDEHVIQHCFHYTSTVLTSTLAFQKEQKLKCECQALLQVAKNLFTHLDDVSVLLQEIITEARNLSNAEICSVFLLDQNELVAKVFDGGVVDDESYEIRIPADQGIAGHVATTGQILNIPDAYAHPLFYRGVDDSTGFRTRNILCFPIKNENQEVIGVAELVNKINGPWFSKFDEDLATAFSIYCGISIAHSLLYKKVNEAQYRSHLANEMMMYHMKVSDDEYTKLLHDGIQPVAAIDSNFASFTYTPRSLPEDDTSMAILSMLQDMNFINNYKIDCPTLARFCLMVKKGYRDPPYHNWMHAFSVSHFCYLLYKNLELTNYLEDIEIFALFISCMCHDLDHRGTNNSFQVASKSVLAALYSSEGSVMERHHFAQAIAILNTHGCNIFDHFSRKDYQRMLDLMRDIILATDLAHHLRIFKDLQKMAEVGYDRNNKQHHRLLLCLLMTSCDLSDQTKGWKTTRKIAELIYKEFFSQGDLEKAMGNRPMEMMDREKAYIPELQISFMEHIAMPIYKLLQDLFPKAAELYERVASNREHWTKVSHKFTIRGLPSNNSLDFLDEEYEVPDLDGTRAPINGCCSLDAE
Dual 3',5'-cyclic-AMP and -GMP phosphodiesterase 11A, sequence (Q9HCR9 whole entry): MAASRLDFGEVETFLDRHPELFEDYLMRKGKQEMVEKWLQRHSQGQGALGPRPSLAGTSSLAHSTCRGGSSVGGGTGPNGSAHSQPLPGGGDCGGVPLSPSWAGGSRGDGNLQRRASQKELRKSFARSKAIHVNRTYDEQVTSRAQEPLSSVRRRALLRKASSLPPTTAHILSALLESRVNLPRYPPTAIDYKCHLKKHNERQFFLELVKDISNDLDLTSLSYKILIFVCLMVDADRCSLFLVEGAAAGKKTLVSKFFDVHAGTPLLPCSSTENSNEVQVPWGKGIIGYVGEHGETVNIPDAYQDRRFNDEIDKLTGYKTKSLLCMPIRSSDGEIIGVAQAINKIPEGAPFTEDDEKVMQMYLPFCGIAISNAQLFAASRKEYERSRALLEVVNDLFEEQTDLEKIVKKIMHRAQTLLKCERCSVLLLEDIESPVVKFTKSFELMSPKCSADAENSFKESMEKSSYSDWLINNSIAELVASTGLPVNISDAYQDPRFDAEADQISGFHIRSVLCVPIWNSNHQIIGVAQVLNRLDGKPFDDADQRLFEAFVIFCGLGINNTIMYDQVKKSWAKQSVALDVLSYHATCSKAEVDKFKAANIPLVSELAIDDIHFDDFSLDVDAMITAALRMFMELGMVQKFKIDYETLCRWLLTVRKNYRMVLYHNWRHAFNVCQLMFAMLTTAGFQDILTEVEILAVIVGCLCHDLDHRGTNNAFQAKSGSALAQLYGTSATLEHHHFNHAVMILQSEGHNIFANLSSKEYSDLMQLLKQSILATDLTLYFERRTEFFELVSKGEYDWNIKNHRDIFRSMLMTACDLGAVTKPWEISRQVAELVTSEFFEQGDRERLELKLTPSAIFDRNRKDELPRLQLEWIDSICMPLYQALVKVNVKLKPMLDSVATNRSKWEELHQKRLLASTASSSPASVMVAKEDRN
5-hydroxytryptamine receptor 1B (Homo sapiens), sequence (P28222 whole entry): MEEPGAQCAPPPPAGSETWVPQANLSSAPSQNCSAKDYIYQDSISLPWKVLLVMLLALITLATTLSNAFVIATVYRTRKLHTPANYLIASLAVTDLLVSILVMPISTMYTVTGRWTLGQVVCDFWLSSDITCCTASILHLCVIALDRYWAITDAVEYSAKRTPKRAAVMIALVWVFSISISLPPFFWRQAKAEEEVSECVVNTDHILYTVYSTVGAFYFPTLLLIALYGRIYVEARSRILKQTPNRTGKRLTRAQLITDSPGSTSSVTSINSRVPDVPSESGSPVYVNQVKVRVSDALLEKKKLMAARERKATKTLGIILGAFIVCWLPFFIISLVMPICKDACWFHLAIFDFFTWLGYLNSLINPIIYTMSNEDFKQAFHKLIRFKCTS
5-hydroxytryptamine receptor 7 (Homo sapiens), sequence (P34969 whole entry, canonical isoform): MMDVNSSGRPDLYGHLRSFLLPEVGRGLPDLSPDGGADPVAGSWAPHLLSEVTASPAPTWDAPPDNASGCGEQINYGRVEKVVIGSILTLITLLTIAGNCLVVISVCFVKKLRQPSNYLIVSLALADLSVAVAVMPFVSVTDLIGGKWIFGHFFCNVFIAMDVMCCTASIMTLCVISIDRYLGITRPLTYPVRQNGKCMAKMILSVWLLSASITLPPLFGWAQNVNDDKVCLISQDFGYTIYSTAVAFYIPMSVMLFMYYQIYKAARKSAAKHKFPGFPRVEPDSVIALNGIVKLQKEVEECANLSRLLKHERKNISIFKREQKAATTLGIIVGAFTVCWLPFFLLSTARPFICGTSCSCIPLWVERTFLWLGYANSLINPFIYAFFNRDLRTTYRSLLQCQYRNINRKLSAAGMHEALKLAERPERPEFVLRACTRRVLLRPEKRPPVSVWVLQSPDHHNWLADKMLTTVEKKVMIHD
Casein kinase I isoform delta, sequence (P48730 whole entry, canonical isoform): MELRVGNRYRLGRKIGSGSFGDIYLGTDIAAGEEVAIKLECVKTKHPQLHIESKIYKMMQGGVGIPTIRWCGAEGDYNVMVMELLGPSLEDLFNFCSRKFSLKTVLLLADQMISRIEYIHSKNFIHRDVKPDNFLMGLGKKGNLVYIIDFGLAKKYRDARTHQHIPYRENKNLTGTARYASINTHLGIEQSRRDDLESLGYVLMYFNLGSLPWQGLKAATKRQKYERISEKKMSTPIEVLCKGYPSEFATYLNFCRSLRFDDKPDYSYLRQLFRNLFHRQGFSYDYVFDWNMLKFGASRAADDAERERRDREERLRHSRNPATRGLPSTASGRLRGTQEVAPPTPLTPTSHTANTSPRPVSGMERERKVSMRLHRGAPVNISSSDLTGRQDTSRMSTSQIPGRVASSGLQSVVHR

Compound: COc1cc(C)c2nc3[nH]nc(C)c3c(N3CCNCC3)c2c1
Ki (Phosphodiesterase 6): >= 770 nM
Ki (Phosphodiesterase 7): >= 770 nM
Ki (Phosphodiesterase 8): >= 770 nM
Ki [1]: ≥ 770 nM
Ki [2]: ≥ 770 nM
AUC(0-t) at 6 h [3]: 3.3 µM·h
concentration at 6 h [4]: 123 ng/g
Kp at 6 h [5]: 1.2
fraction unbound [6]: 0.16
inhibition [7]: 54%
Ki [8]: > 100000 nM
Ki (Phosphodiesterase 1): >= 770 nM
Ki [9]: ≥ 770 nM
Ki (Phosphodiesterase 3): >= 770 nM
Ki (Phosphodiesterase 4): >= 770 nM
inhibition [10]: 54%
inhibition [11]: 54%
IC50 [12]: 320 nM

Compound: COc1cc(C)c2nc3[nH]nc(C)c3c(N3CCCOCC3)c2c1
Ratio Ki (Homo sapiens [14]): > 1450
Ratio Ki (Homo sapiens [15]): > 1450
Ratio Ki (Homo sapiens [16]): > 1450
Ratio Ki (Homo sapiens [17]): > 1450
Ratio Ki (Homo sapiens [18]): > 1450
Ratio Ki (Homo sapiens [19]): > 1450
Ratio Ki (Homo sapiens [20]): > 1450
Ratio Ki (Homo sapiens [21]): > 1450
Ratio Ki (Homo sapiens [22]): > 1450
AUC(0-t) at 6 h [3]: 11 µM·h
Kp at 6 h [5]: 0.3
inhibition (Rattus norvegicus [23]): Active
Ratio Ki (Homo sapiens [24]): > 1450
Ki [13]: 3.6 nM

Compound: COc1cc(C)c2nc3[nH]nc(C)c3c(N3CCOC(CO)C3)c2c1 (racemic)
concentration at 6 h [4]: < 10 ng/g
Ki [13]: 9.6 nM

Compound: COc1cc(C)c2nc3[nH]nc(C)c3c(NC3CCOCC3)c2c1
Ki (Phosphodiesterase 6): 278 nM
Ki (Phosphodiesterase 7): >= 4793 nM
Ki (Phosphodiesterase 8): >= 4793 nM
Ki [1]: ≥ 4790 nM
Ki [2]: ≥ 4790 nM
AUC(0-t) at 6 h [3]: 11.8 µM·h
concentration at 6 h [4]: 1100 ng/g
Kp at 6 h [5]: 0.7
fraction unbound [6]: 0.07
AUC [25]: 12.5 µM·h
hepatocyte CLint [26]: 1.7 µL/min/1e6 cells
hepatocyte CLint [27]: 2.9 µL/min/1e6 cells
hepatocyte CLint [28]: 0.8 µL/min/1e6 cells
hepatocyte CLint [29]: 54 µL/min/1e6 cells
efflux ratio [30]: 0.7
ED50 (Rattus norvegicus [31]): 4 mg/kg
ED50 (Rattus norvegicus [32]): 23 mg/kg
Ki [8]: 17300 nM
Ki [13]: 12 nM
Ki (Phosphodiesterase 1): >= 4793 nM
Ki [9]: ≥ 4790 nM
Ki (Phosphodiesterase 3): >= 4793 nM
Ki (Phosphodiesterase 4): >= 4793 nM

Further compounds by falling Ki [13], results first:

Ki [13]: 280 nM
Compound: COc1cc(C)c2nc3[nH]nc(C)c3c(NCC3CN(C)CCO3)c2c1 (stereo unspecified)

Ki [13]: 196 nM
Compound: COc1cc(C)c2nc3[nH]nc(C)c3c(N3CCSCC3)c2c1

Ki (Phosphodiesterase 6): 14782 nM
Ki [13]: 15 nM
Compound: COc1cc(C)c2nc3[nH]nc(C)c3c(NCC3CCNCC3)c2c1

AUC(0-t) at 6 h [3]: 9.5 µM·h
concentration at 6 h [4]: < 10 ng/g
concentration at 1 h [33]: 27 ng/g
Ki [13]: 3.3 nM
Compound: COc1cc(C)c2nc3[nH]nc(C)c3c(N3CCN(C(N)=O)[C@@H](C)C3)c2c1
inhibition (Rattus norvegicus [23]): inactive
